In ChEMBL document CHEMBL4359902, “Development of novel chromeno[4,3-c]pyrazol-4(2H)-one derivates bearing sulfonylpiperazine as antitumor inhibitors targeting PI3Kα” (Eur J Med Chem, 2019):

Experiments:
[1] = system: A549; assay: Antiproliferative activity against human A549 cells assessed as reduction in cell viability after 48 hrs by MTT assay; type: functional, cell-based; settings: A549, 48 h
[2] = system: HCT-116; assay: Antiproliferative activity against human HCT116 cells assessed as reduction in cell viability after 48 hrs by MTT assay; type: functional, cell-based; settings: HCT-116, 48 h
[3] = system: HL-60; assay: Antiproliferative activity against human HL60 cells assessed as reduction in cell viability after 48 hrs by MTT assay; type: functional, cell-based; settings: HL-60, 48 h
[4] = system: Huh-7; assay: Antiproliferative activity against human HuH7 cells assessed as reduction in cell viability after 48 hrs by MTT assay; type: functional, cell-based; settings: Huh-7, 48 h
[5] = Cytotoxicity against human 293T cells; type: cell-based; settings: HEK-293T cells
[6] = biological target: Phosphatidylinositol 4,5-bisphosphate 3-kinase catalytic subunit beta isoform (Homo sapiens, UniProt P42338); assay: Inhibition of PI3Kbeta (unknown origin) using diC8-PI(4,5)P2 as substrate incubated for 3 hrs in presence of ATP by fluorescence polarization assay
Chain of Phosphatidylinositol 4,5-bisphosphate 3-kinase catalytic subunit beta isoform (P42338 whole entry, canonical isoform): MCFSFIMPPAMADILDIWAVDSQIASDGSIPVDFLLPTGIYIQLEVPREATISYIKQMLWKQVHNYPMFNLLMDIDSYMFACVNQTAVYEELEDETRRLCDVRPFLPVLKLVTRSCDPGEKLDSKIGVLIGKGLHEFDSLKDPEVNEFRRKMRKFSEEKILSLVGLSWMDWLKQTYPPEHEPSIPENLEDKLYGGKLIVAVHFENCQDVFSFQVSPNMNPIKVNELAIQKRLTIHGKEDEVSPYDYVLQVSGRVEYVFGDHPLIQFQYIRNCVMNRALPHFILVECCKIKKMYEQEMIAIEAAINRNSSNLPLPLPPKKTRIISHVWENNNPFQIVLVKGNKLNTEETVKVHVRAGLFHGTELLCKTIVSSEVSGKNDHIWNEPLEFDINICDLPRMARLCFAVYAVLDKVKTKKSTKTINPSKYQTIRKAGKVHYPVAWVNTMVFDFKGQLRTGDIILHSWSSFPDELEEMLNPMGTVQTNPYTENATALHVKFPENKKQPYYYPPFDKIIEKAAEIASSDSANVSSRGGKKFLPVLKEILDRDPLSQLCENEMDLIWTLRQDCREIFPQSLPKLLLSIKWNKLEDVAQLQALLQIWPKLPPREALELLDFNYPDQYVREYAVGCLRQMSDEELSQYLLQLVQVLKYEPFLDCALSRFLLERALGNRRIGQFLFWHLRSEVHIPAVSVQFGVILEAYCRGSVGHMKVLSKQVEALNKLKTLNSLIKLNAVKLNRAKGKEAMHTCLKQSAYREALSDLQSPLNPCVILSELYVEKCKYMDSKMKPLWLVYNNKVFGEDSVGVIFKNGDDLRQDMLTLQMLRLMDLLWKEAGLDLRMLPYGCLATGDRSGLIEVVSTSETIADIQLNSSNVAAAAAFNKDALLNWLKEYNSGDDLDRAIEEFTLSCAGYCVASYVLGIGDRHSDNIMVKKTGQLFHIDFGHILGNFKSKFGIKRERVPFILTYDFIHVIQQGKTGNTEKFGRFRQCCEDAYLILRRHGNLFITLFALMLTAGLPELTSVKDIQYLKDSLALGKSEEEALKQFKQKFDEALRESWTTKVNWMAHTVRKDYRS
In short: (§1)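 Fluorescence polarization competition assay, 10 μL reactions at pH 7: 2.5 mM MgCl₂, 5 mM HEPES, ATP, 10 mM DTT, 50 ng PI3K isoform, diC8-PI(4,5)P2 substrate. After 3 h at room temperature, reactions were chelator-quenched. Phosphoinositide binding protein and fluorophore-labelled tracer were added, then 1 h dark equilibration and polarization read.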

[7] = biological target: T1, Phosphatidylinositol 4,5-bisphosphate 3-kinase catalytic subunit delta isoform (Homo sapiens, UniProt O00329); assay: Inhibition of PI3Kdelta (unknown origin) using diC8-PI(4,5)P2 as substrate incubated for 3 hrs in presence of ATP by fluorescence polarization assay; in short: as §1
T1 sequence (O00329 whole entry): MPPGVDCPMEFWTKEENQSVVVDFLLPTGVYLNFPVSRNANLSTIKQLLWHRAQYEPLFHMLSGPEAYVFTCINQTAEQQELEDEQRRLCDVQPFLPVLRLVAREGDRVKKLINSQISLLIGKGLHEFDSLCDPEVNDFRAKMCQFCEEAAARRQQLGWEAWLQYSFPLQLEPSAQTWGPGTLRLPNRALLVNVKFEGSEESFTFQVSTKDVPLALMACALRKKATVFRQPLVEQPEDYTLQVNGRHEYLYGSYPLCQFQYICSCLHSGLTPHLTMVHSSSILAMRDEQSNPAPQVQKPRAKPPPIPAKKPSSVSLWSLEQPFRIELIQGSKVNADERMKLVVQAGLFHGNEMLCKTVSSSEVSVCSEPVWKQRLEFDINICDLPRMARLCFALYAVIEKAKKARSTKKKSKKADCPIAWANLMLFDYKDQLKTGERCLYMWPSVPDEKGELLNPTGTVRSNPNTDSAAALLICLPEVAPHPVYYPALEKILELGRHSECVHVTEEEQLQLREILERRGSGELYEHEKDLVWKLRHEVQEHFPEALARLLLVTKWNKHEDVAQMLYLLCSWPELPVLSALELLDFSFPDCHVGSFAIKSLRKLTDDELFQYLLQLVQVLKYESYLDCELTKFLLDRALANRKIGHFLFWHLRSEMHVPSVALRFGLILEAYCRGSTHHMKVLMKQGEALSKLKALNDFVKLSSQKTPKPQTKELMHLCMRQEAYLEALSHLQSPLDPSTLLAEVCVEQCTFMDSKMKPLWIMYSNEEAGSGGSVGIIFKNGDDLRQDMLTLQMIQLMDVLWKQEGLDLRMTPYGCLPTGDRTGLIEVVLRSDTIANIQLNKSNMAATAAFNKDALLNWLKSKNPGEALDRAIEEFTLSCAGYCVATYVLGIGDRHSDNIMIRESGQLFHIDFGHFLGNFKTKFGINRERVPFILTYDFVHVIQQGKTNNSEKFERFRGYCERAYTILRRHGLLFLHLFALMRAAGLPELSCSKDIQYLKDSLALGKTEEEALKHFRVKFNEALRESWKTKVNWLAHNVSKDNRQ

[8] = biological target: Phosphatidylinositol 4,5-bisphosphate 3-kinase catalytic subunit alpha isoform (Homo sapiens, UniProt P42336); assay: Inhibition of PI3Kalpha (unknown origin) using diC8-PI(4,5)P2 as substrate incubated for 3 hrs in presence of ATP by fluorescence polarization assay; in short: as §1
Chain of Phosphatidylinositol 4,5-bisphosphate 3-kinase catalytic subunit alpha isoform (P42336 whole entry, canonical isoform): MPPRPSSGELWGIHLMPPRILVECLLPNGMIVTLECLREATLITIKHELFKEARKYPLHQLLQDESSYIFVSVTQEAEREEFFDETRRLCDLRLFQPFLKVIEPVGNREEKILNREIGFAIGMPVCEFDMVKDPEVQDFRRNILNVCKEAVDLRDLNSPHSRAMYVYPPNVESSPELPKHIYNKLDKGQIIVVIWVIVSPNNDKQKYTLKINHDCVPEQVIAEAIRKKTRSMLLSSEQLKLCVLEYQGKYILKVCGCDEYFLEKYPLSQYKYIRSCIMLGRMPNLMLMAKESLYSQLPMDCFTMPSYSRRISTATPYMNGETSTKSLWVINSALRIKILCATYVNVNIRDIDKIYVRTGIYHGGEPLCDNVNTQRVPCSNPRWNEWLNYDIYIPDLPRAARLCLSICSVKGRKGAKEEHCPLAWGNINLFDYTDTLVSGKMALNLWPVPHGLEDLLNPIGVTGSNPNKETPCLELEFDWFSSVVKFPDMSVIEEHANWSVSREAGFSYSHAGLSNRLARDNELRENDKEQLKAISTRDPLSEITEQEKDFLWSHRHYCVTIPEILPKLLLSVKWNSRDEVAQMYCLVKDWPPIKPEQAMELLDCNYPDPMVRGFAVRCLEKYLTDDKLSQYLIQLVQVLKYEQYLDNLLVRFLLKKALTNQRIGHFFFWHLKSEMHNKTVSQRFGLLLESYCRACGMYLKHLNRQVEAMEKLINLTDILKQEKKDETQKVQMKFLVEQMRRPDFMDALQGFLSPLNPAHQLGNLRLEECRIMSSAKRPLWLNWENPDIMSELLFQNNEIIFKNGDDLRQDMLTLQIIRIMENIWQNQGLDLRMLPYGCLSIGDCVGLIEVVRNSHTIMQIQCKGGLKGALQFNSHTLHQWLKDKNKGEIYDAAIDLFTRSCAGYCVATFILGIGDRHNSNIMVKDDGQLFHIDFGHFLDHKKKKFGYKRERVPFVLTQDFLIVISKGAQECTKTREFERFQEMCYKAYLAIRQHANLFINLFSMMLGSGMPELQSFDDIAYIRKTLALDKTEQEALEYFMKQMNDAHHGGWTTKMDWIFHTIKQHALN

[9] = biological target: Serine/threonine-protein kinase mTOR (Homo sapiens, UniProt P42345); assay: Inhibition of mTOR (unknown origin)
[10] = biological target: Phosphatidylinositol 4,5-bisphosphate 3-kinase catalytic subunit gamma isoform (Homo sapiens, UniProt P48736); assay: Inhibition of PI3Kgamma (unknown origin) using diC8-PI(4,5)P2 as substrate incubated for 3 hrs in presence of ATP by fluorescence polarization assay; in short: as §1
Chain of Phosphatidylinositol 4,5-bisphosphate 3-kinase catalytic subunit gamma isoform (P48736 whole entry, canonical isoform): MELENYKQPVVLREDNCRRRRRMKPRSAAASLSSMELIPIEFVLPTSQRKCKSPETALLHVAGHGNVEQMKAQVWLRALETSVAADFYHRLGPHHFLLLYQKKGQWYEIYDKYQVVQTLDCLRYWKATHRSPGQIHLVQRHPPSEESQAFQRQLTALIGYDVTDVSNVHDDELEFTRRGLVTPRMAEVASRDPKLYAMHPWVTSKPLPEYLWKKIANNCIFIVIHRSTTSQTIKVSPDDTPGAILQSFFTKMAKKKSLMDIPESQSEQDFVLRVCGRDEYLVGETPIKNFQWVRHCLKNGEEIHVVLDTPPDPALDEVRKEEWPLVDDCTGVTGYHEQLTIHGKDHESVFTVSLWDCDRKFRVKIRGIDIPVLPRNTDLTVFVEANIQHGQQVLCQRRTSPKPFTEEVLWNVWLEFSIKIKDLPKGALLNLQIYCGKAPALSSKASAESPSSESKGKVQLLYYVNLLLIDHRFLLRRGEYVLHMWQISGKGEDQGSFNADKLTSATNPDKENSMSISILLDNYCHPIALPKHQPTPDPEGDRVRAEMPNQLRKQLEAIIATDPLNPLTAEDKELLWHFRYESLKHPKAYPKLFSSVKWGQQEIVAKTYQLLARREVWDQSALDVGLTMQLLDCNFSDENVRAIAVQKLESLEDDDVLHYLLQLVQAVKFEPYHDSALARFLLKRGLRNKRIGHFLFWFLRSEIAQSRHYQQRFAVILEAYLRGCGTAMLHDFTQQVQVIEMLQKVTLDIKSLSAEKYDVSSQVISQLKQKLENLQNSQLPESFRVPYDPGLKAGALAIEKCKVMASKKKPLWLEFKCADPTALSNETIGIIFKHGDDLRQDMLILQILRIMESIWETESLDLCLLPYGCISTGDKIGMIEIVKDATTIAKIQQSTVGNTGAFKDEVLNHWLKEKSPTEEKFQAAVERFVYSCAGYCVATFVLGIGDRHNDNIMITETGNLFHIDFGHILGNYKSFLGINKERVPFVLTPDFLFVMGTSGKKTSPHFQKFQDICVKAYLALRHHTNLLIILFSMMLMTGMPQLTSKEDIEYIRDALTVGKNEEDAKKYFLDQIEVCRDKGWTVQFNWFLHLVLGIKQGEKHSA

[11] = system: HCT-116; assay: Antitumour activity against human HCT116 cells xenografted in nude mouse assessed as tumour growth inhibition at 10 mg/kg, ig administered every 3 days for 3 weeks and measured after 3 weeks relative to control; type: functional; settings: HCT-116, po, read-out: TGI
In short: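 HCT-116 cells (5 × 10^6 per animal) injected into right flank of nude mice; at ~100 mm³ tumours, randomized into groups of 6. Dosed 10 mg/kg in 5% CMC-Na intragastrically every three days for three weeks; vehicle control 5% CMC-Na. Body weight and tumour size recorded every three days, volume = 0.5 × length × width²; tumours excised and weighed at end. Mean ± SD.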

| IC50 [1] | IC50 [2] | IC50 [3] | IC50 [4] | IC50 [6] | IC50 [7] | IC50 [8] | IC50 [9] | IC50 [10] | Structure (SMILES) | CC50 [5] | inhibition in vivo at 10 mg/kg [11] |
| --- | --- | --- | --- | --- | --- | --- | --- | --- | --- | --- | --- |
| 52.1 µM | 38 µM | 55.1 µM | 48.5 µM |  |  |  |  |  | O=c1oc2ccccc2c2nn(CN3CCN(S(=O)(=O)CCCCl)CC3)cc12 |  |  |
| 13.9 µM | 7.53 µM | 22.1 µM | 11.3 µM |  |  |  |  |  | O=c1oc2ccccc2c2nn(CN3CCN(S(=O)(=O)c4ccccc4)CC3)cc12 |  |  |
| 79.7 µM | 57.6 µM | 89.4 µM | 87.6 µM |  |  |  |  |  | CCCS(=O)(=O)N1CCN(Cn2cc3c(=O)oc4ccccc4c3n2)CC1 |  |  |
| > 100 µM | > 100 µM | > 100 µM | > 100 µM |  |  |  |  |  | O=c1oc2ccccc2c2nn(CN3CCN(S(=O)(=O)C(F)(F)F)CC3)cc12 |  |  |
| 21.5 µM | 11.1 µM | 16.9 µM | 28.5 µM |  |  |  |  |  | Cc1ccc(S(=O)(=O)N2CCN(Cn3cc4c(=O)oc5ccccc5c4n3)CC2)cc1 |  |  |
| 3.09 µM | 1.89 µM | 4.78 µM | 5.08 µM | 9.71 µM | 9.31 µM | 8.3 µM | > 10 µM | > 10 µM | O=c1oc2ccccc2c2nn(CN3CCN(S(=O)(=O)c4ccc(Br)cc4)CC3)cc12 | 387 µM |  |
| 3.67 µM | 1.29 µM | 2.01 µM | 3.65 µM | > 10 µM | > 10 µM | 6.18 µM | > 10 µM | 9.34 µM | O=c1oc2ccccc2c2nn(CN3CCN(S(=O)(=O)c4cccc([N+](=O)[O-])c4)CC3)cc12 | 412 µM |  |
| 0.38 µM | 0.24 µM | 0.91 µM | 0.53 µM |  |  |  |  |  | Cn1c(=O)n(-c2ccc(C(C)(C)C#N)cc2)c2c3cc(-c4cnc5ccccc5c4)ccc3ncc21 [DACTOLISIB] |  |  |
| 2.1 µM | 0.92 µM | 2.67 µM | 2.82 µM | 4.14 µM | 5.45 µM | 2.63 µM | > 10 µM | 4.01 µM | O=c1oc2ccccc2c2nn(CN3CCN(S(=O)(=O)c4ccc([N+](=O)[O-])cc4)CC3)cc12 | 347 µM |  |
| > 100 µM | 87.9 µM | > 100 µM | > 100 µM |  |  |  |  |  | CCCCS(=O)(=O)N1CCN(Cn2cc3c(=O)oc4ccccc4c3n2)CC1 |  |  |
| 0.74 µM | 0.47 µM | 0.84 µM | 0.9 µM | 2.65 µM | 0.75 µM | 0.95 µM | > 10 µM | 1.32 µM | CC(C)(C)c1ccc(S(=O)(=O)N2CCN(Cn3cc4c(=O)oc5ccccc5c4n3)CC2)cc1 | 231 µM |  |
| > 100 µM | > 100 µM | > 100 µM | 97.1 µM |  |  |  |  |  | CS(=O)(=O)N1CCN(Cn2cc3c(=O)oc4ccccc4c3n2)CC1 |  |  |
|  |  |  |  |  |  |  | > 10 µM |  | O=c1cc(N2CCOCC2)oc2c(-c3ccccc3)cccc12 [LY-294002] |  | 35.2% |
| 27.4 µM | 12.1 µM | 24.5 µM | 34 µM |  |  |  |  |  | COc1ccc(S(=O)(=O)N2CCN(Cn3cc4c(=O)oc5ccccc5c4n3)CC2)cc1 |  |  |
| 0.09 µM | 0.08 µM | 0.09 µM | 0.14 µM | 0.21 µM | 0.42 µM | 0.042 µM | > 10 µM | 0.11 µM | CC(C)c1cc(C(C)C)c(S(=O)(=O)N2CCN(Cn3cc4c(=O)oc5ccccc5c4n3)CC2)c(C(C)C)c1 | 332 µM |  |
| 0.11 µM | 0.09 µM | 0.11 µM | 0.3 µM | 0.41 µM | 0.23 µM | 0.12 µM | 7.44 µM | 0.14 µM | Cc1cc(C)c(S(=O)(=O)N2CCN(Cn3cc4c(=O)oc5ccccc5c4n3)CC2)c(C)c1 | 354 µM |  |
| 0.48 µM | 0.13 µM | 0.22 µM | 0.66 µM | 0.85 µM | 1.42 µM | 0.3 µM | > 10 µM | 0.81 µM | Cc1ccc(C)c(S(=O)(=O)N2CCN(Cn3cc4c(=O)oc5ccccc5c4n3)CC2)c1 | 397 µM |  |
| 1.21 µM | 0.81 µM | 0.64 µM | 1.61 µM | 2.19 µM | 4.72 µM | 1.55 µM | > 10 µM | 2.65 µM | O=c1oc2ccccc2c2nn(CN3CCN(S(=O)(=O)c4ccc(Cl)cc4)CC3)cc12 | 278 µM |  |
| 5.11 µM | 2.45 µM | 6.33 µM | 6.44 µM | > 10 µM | 9.76 µM | 8.91 µM | 9.12 µM | 7.51 µM | O=c1oc2ccccc2c2nn(CN3CCN(S(=O)(=O)c4ccc(F)cc4)CC3)cc12 | 298 µM |  |
| 68.7 µM | 45.8 µM | 78.6 µM | 62.9 µM |  |  |  |  |  | O=c1oc2ccccc2c2nn(CN3CCN(S(=O)(=O)CCCl)CC3)cc12 |  |  |
| 82 µM | 69.3 µM | 71.4 µM | 79 µM |  |  |  |  |  | O=c1oc2ccccc2c2nn(CN3CCN(S(=O)(=O)C4CC4)CC3)cc12 |  |  |
| 1.15 µM | 0.84 µM | 1.1 µM | 2.34 µM | 5.75 µM | 7.51 µM | 3.84 µM | 8.12 µM | 2.3 µM | O=c1oc2ccccc2c2nn(CN3CCN(S(=O)(=O)c4ccc(C(F)(F)F)cc4)CC3)cc12 | 335 µM |  |
| > 100 µM | > 100 µM | > 100 µM | > 100 µM |  |  |  |  |  | CCS(=O)(=O)N1CCN(Cn2cc3c(=O)oc4ccccc4c3n2)CC1 |  |  |
| 7.66 µM | 4.87 µM | 8.23 µM | 7.92 µM | 9.14 µM | 6.15 µM | > 10 µM | 8.37 µM | 8.42 µM | O=c1oc2ccccc2c2nn(CN3CCN(S(=O)(=O)c4ccccc4[N+](=O)[O-])CC3)cc12 | 372 µM |  |
